From ChEMBL document CHEMBL1143061, “Synthesis and antifungal activities of 5-(3,4,5-trimethoxyphenyl)-2-sulfonyl-1,3,4-thiadiazole and 5-(3,4,5-trimethoxyphenyl)-2-sulfonyl-1,3,4-oxadiazole derivatives” (Bioorg Med Chem, 2007)
Values after ≈ are worked out from the molar mass of the structure shown.

Legend:
Botrytis cinerea [1] = assay: Antifungal activity against Botrytis cinerea at 50 ug/mL; format: functional
Sclerotinia sclerotiorum [2] = assay: Antifungal activity against Sclerotinia sclerotiorum at 50 ug/mL; format: functional
Fusarium graminearum [3] = assay: Antifungal activity against Gibberella zeae at 50 ug/mL; format: functional
[4] = system: Colletotrichum gloeosporioides; assay: Growth inhibition of Colletotrichum gloeosporioides; format: functional, organism-based
Sclerotinia sclerotiorum [5] = assay: Antifungal activity against Sclerotinia sclerotiorum; format: functional, organism-based
Rhizoctonia solani = assay: Growth inhibition of Rhizoctonia solani; format: functional, organism-based
Outline: (§1)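 In vitro inhibition of mycelial growth, with hymexazol as the reference fungicide. The EC50, the concentration that inhibits growth by 50%, was read from a dose–response curve. Results come from three separate experiments, each run in triplicate.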

Botrytis cinerea [6] = assay: Antifungal activity against Botrytis cinerea; format: functional, organism-based
Fusarium oxysporum = assay: Growth inhibition of Fusarium oxysporum; format: functional, organism-based; outline: as §1
Cytospora = assay: Growth inhibition of Cytospora mandshurica; format: functional
Pyricularia grisea = assay: Growth inhibition of Pyricularia grisea; format: functional, organism-based
Phytophthora infestans = assay: Growth inhibition of Phytophthora infestans; format: functional, organism-based
Fusarium graminearum [7] = assay: Antifungal activity against Gibberella zeae; format: functional, organism-based
Outline: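 In vitro inhibition of fungal mycelial growth. EC50 read from the dose–response curve. Three separate experiments, each in triplicate. Hymexazol was the standard reference.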

Pyricularia oryzae = assay: Growth inhibition of Pyricularia oryzae; format: functional, organism-based

Compound `C=CCS(=O)(=O)c1nnc(-c2cc(OC)c(OC)c(OC)c2)s1` has an inhibition at 50 µg/mL (Botrytis cinerea [1]) of 47.3%, an inhibition at 50 µg/mL (Sclerotinia sclerotiorum [2]) of 40.5% and an inhibition at 50 µg/mL (Fusarium graminearum [3]) of 14%.
`COc1cccc(CS(=O)(=O)c2nnc(-c3cc(OC)c(OC)c(OC)c3)s2)c1` gave an inhibition at 50 µg/mL (Botrytis cinerea [1]) of 53.4%, an inhibition at 50 µg/mL (Sclerotinia sclerotiorum [2]) of 74.5% and an inhibition at 50 µg/mL (Fusarium graminearum [3]) of 43.2%.
`CCCS(=O)(=O)c1nnc(-c2cc(OC)c(OC)c(OC)c2)o1` was tested, and the inhibition at 50 µg/mL (Botrytis cinerea [1]) was 59.4%, the inhibition at 50 µg/mL (Sclerotinia sclerotiorum [2]) was 64% and the inhibition at 50 µg/mL (Fusarium graminearum [3]) was 59%.
With `CCOC(=O)CS(=O)(=O)c1nnc(-c2cc(OC)c(OC)c(OC)c2)o1` the inhibition at 50 µg/mL (Botrytis cinerea [1]) was 81.9%, the inhibition at 50 µg/mL (Sclerotinia sclerotiorum [2]) was 79.9% and the inhibition at 50 µg/mL (Fusarium graminearum [3]) was 52%.
`COc1cccc(CS(=O)(=O)c2nnc(-c3cc(OC)c(OC)c(OC)c3)o2)c1` showed an inhibition at 50 µg/mL (Botrytis cinerea [1]) of 38.1%, an inhibition at 50 µg/mL (Sclerotinia sclerotiorum [2]) of 40.6% and an inhibition at 50 µg/mL (Fusarium graminearum [3]) of 5.7%.
`CCS(=O)(=O)c1nnc(-c2cc(OC)c(OC)c(OC)c2)o1` gave an inhibition at 50 µg/mL (Botrytis cinerea [1]) of 100%, an EC50 [4] of 26.3 µg/mL (≈ 80.1 µM) and an EC50 (Sclerotinia sclerotiorum [5]) of 4.3 µg/mL (≈ 13.1 µM). For the same compound, the inhibition at 50 µg/mL (Sclerotinia sclerotiorum [2]) was 100%, the EC50 (Rhizoctonia solani) was 45.6 µg/mL (≈ 139 µM) and the EC50 (Botrytis cinerea [6]) was 2.9 µg/mL (≈ 8.83 µM). The EC50 (Fusarium oxysporum) was 18 µg/mL (≈ 54.8 µM) and the EC50 (Cytospora) was 20.5 µg/mL (≈ 62.4 µM).
`C=CCS(=O)(=O)c1nnc(-c2cc(OC)c(OC)c(OC)c2)o1` was tested, and the inhibition at 50 µg/mL (Botrytis cinerea [1]) was 40.9%, the inhibition at 50 µg/mL (Sclerotinia sclerotiorum [2]) was 40.9% and the inhibition at 50 µg/mL (Fusarium graminearum [3]) was 26.4%.
Compound `COc1cc(-c2nnc(S(=O)(=O)Cc3ccc([N+](=O)[O-])cc3)o2)cc(OC)c1OC` has an inhibition at 50 µg/mL (Botrytis cinerea [1]) of 76.8%, an inhibition at 50 µg/mL (Sclerotinia sclerotiorum [2]) of 62.2% and an inhibition at 50 µg/mL (Fusarium graminearum [3]) of 42.1%.
`COc1cc(-c2nnc(S(=O)(=O)Cc3ccc(Cl)nc3)s2)cc(OC)c1OC` showed an inhibition at 50 µg/mL (Botrytis cinerea [1]) of 25.9%, an inhibition at 50 µg/mL (Sclerotinia sclerotiorum [2]) of 21.3% and an inhibition at 50 µg/mL (Fusarium graminearum [3]) of -1.1%.
In the case of `COc1cc(-c2nnc(S(=O)(=O)Cc3ccccc3)s2)cc(OC)c1OC`, the inhibition at 50 µg/mL (Botrytis cinerea [1]) is reported as 27.5%, the inhibition at 50 µg/mL (Sclerotinia sclerotiorum [2]) is reported as 22.9% and the inhibition at 50 µg/mL (Fusarium graminearum [3]) is reported as 8.3%.
`CCOC(=O)CS(=O)(=O)c1nnc(-c2cc(OC)c(OC)c(OC)c2)s1` was tested, and the inhibition at 50 µg/mL (Botrytis cinerea [1]) was 49.7%, the inhibition at 50 µg/mL (Sclerotinia sclerotiorum [2]) was 49.4% and the inhibition at 50 µg/mL (Fusarium graminearum [3]) was 21.1%.
`COc1cc(-c2nnc(S(=O)(=O)Cc3cccc([N+](=O)[O-])c3)o2)cc(OC)c1OC` gave an inhibition at 50 µg/mL (Botrytis cinerea [1]) of 40.7%, an inhibition at 50 µg/mL (Sclerotinia sclerotiorum [2]) of 38.3% and an inhibition at 50 µg/mL (Fusarium graminearum [3]) of 11.8%.
`COc1ccc(CS(=O)(=O)c2nnc(-c3cc(OC)c(OC)c(OC)c3)o2)cc1` gave an inhibition at 50 µg/mL (Botrytis cinerea [1]) of 58.5%, an inhibition at 50 µg/mL (Sclerotinia sclerotiorum [2]) of 58.5% and an inhibition at 50 µg/mL (Fusarium graminearum [3]) of 33.9%.
`COc1cc(-c2nnc(S(=O)(=O)Cc3ccc(F)cc3)o2)cc(OC)c1OC` gave an inhibition at 50 µg/mL (Botrytis cinerea [1]) of 41.6%, an inhibition at 50 µg/mL (Sclerotinia sclerotiorum [2]) of 62.7% and an inhibition at 50 µg/mL (Fusarium graminearum [3]) of 28.1%.
Work on `COc1cc(-c2nnc(S(=O)(=O)Cc3ccccc3Cl)o2)cc(OC)c1OC` yielded an inhibition at 50 µg/mL (Botrytis cinerea [1]) of 26.1%, an inhibition at 50 µg/mL (Sclerotinia sclerotiorum [2]) of 39.6% and an inhibition at 50 µg/mL (Fusarium graminearum [3]) of 11.9%.
Compound `COc1ccccc1CS(=O)(=O)c1nnc(-c2cc(OC)c(OC)c(OC)c2)o1` has an inhibition at 50 µg/mL (Botrytis cinerea [1]) of 42.3%, an inhibition at 50 µg/mL (Sclerotinia sclerotiorum [2]) of 37.2% and an inhibition at 50 µg/mL (Fusarium graminearum [3]) of 23.7%.
For `COc1cc(-c2nnc(S(=O)(=O)Cc3cccc(F)c3)o2)cc(OC)c1OC`, the inhibition at 50 µg/mL (Botrytis cinerea [1]) was 35.8%, the inhibition at 50 µg/mL (Sclerotinia sclerotiorum [2]) was 38.3% and the inhibition at 50 µg/mL (Fusarium graminearum [3]) was 9.3%.
Compound `COc1cc(-c2nnc(S(=O)(=O)Cc3ccccc3F)o2)cc(OC)c1OC` has an inhibition at 50 µg/mL (Botrytis cinerea [1]) of 52.3%, an inhibition at 50 µg/mL (Sclerotinia sclerotiorum [2]) of 33.4% and an inhibition at 50 µg/mL (Fusarium graminearum [3]) of 18.2%.
`COc1cc(-c2nnc(S(=O)(=O)Cc3ccc(Cl)cc3)o2)cc(OC)c1OC` was tested, and the inhibition at 50 µg/mL (Botrytis cinerea [1]) was 30.8%, the inhibition at 50 µg/mL (Sclerotinia sclerotiorum [2]) was 35.5% and the inhibition at 50 µg/mL (Fusarium graminearum [3]) was 23.3%.
Work on `COc1cc(-c2nnc(S(=O)(=O)Cc3ccc(Cl)nc3)o2)cc(OC)c1OC` yielded an inhibition at 50 µg/mL (Botrytis cinerea [1]) of 60.3%, an inhibition at 50 µg/mL (Sclerotinia sclerotiorum [2]) of 67.9% and an inhibition at 50 µg/mL (Fusarium graminearum [3]) of 38.9%.
Compound `COc1cc(-c2nnc(S(C)(=O)=O)o2)cc(OC)c1OC` has an EC50 (Pyricularia grisea) of 30.8 µg/mL (≈ 98 µM), an inhibition at 50 µg/mL (Botrytis cinerea [1]) of 100% and an EC50 (Phytophthora infestans) of 83.2 µg/mL (≈ 265 µM). For the same compound, the EC50 [4] was 21.8 µg/mL (≈ 69.4 µM), the EC50 (Sclerotinia sclerotiorum [5]) was 12.5 µg/mL (≈ 39.8 µM) and the EC50 (Fusarium graminearum [7]) was 28.8 µg/mL (≈ 91.6 µM). It also gave an inhibition at 50 µg/mL (Sclerotinia sclerotiorum [2]) of 100%, an inhibition at 50 µg/mL (Fusarium graminearum [3]) of 55.8% and an EC50 (Rhizoctonia solani) of 93.3 µg/mL (≈ 297 µM). The EC50 (Botrytis cinerea [6]) was 11.7 µg/mL (≈ 37.2 µM), the EC50 (Pyricularia oryzae) was 90.7 µg/mL (≈ 289 µM) and the EC50 (Fusarium oxysporum) was 24.5 µg/mL (≈ 77.9 µM). It also gave an EC50 (Cytospora) of 80.5 µg/mL (≈ 256 µM).
For `COc1cc(-c2nnc(S(C)(=O)=O)s2)cc(OC)c1OC`, the inhibition at 50 µg/mL (Botrytis cinerea [1]) was 27.1%, the inhibition at 50 µg/mL (Sclerotinia sclerotiorum [2]) was 40.7% and the inhibition at 50 µg/mL (Fusarium graminearum [3]) was 11.6%.
Work on `COc1cc(-c2nnc(S(=O)(=O)Cc3ccc([N+](=O)[O-])cc3)s2)cc(OC)c1OC` yielded an inhibition at 50 µg/mL (Botrytis cinerea [1]) of 30.3%, an inhibition at 50 µg/mL (Sclerotinia sclerotiorum [2]) of 20% and an inhibition at 50 µg/mL (Fusarium graminearum [3]) of -1.8%.
`CCCS(=O)(=O)c1nnc(-c2cc(OC)c(OC)c(OC)c2)s1` gave an inhibition at 50 µg/mL (Botrytis cinerea [1]) of 33.5%, an inhibition at 50 µg/mL (Sclerotinia sclerotiorum [2]) of 38.1% and an inhibition at 50 µg/mL (Fusarium graminearum [3]) of 13.5%.
With `COc1cc(-c2nnc(S(=O)(=O)Cc3ccc(Cl)cc3)s2)cc(OC)c1OC` the inhibition at 50 µg/mL (Botrytis cinerea [1]) was 20.8%, the inhibition at 50 µg/mL (Sclerotinia sclerotiorum [2]) was 20.3% and the inhibition at 50 µg/mL (Fusarium graminearum [3]) was 5.5%.
`COc1cc(-c2nnc(S(=O)(=O)Cc3ccccc3)o2)cc(OC)c1OC` was tested, and the inhibition at 50 µg/mL (Botrytis cinerea [1]) was 67.3%, the inhibition at 50 µg/mL (Sclerotinia sclerotiorum [2]) was 71.2% and the inhibition at 50 µg/mL (Fusarium graminearum [3]) was 54.9%.
`Cc1cc(O)no1` [HYMEXAZOL] gave an inhibition at 50 µg/mL (Botrytis cinerea [1]) of 75.4%, an inhibition at 50 µg/mL (Sclerotinia sclerotiorum [2]) of 77.5% and an inhibition at 50 µg/mL (Fusarium graminearum [3]) of 52.9%. The EC50 (Rhizoctonia solani) was 52.1 µg/mL (≈ 526 µM) and the EC50 (Fusarium oxysporum) was 29.1 µg/mL (≈ 294 µM).
